# According to PubChem BioAssay:
# Activity calls are given as the source filed them.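 How the source made its calls, unless noted: active means viability at or under a set limit in both replicates, limit being median viability minus 3 SD (cut at about 48% in these data, passing the limit was not always enough); inconclusive means at or under the limit in just one replicate; inactive means at or above the limit in both replicates.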
# Columns and labels:
# [1] = Her2 expression decrease, cell viability multiplex – SKBR3 breast tumor cells, AlphaScreen, ATP viability, primary screen (AID 461;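 active means Her2 level under about 52% in both replicate screens, with viability over 70% of control, limit read from the data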;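 on Her2 level: lower value means less Her2 protein in the cells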;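 on viability: percent of carrier control wells set as 100% viability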); settings: SKBR3 Her2 protein level, 18-24 h, measured here: SKBR3 viability, ATP luminescence, at 10 µM
# [2] = target: Receptor tyrosine-protein kinase erbB-2 (Homo sapiens) (UniProt P04626); experiment: as above; settings: 18-24 h, at 10 µM, stronger effect = lower value
# Chain of Receptor tyrosine-protein kinase erbB-2 (Homo sapiens) (P04626 whole entry, looked up): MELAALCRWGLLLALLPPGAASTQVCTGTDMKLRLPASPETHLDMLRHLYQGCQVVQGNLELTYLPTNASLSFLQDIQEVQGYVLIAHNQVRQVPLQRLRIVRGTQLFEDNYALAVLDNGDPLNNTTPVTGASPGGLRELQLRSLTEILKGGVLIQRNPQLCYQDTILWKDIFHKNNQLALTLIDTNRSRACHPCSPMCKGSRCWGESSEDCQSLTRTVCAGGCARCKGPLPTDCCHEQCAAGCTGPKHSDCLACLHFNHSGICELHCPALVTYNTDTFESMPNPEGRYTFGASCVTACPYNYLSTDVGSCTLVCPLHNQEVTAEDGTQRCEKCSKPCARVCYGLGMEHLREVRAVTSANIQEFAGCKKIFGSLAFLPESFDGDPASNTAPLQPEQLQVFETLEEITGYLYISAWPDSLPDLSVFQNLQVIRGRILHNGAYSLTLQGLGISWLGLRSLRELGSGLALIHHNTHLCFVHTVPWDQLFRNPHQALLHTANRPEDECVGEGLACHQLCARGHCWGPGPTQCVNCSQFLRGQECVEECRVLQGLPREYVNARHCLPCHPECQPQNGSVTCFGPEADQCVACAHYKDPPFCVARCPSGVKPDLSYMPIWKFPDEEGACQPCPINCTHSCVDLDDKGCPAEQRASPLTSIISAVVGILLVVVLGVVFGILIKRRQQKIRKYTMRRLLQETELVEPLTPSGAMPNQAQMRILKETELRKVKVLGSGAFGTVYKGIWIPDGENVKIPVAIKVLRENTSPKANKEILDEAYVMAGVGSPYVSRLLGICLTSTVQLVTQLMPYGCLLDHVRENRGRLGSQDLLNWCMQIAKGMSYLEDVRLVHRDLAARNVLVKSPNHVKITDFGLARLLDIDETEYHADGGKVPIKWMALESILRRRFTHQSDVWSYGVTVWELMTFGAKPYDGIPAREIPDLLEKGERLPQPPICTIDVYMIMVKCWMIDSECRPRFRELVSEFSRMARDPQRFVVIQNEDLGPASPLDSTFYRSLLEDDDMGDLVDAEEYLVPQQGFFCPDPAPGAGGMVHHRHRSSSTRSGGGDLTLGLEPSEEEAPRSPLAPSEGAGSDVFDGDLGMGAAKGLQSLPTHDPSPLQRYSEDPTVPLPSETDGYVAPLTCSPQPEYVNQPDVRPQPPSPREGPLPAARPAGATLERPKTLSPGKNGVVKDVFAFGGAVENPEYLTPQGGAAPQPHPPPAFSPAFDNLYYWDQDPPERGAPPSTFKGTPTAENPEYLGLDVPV
# [3] = reduced viability of SK-BR-3 breast cancer cells – cell-based, 24 h, human, pilot screen (AID 572;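 active means viability at or below 10% of carrier control in both of two separate runs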;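 further: compound exposure lasted between 18 and 24 h rather than exactly 24 h; 100% = carrier-treated control wells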); settings: SK-BR-3 viability, CellTiter-Glo luminescence, at 10 µM, stronger effect = lower value
# [4] = HUVEC growth inhibition – cell-based, human, primary screen (AID 575;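 active means viability at or below 30% in both replicate assays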;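 further: 100% = median of untreated cell wells with 0.1% DMSO on each plate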); settings: HUVEC proliferation, CellTiter-Glo luminescence, 72 h; at 10 µM; stronger effect = lower value
# Method in brief: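 Material: primary human umbilical vein endothelial cells / Schedule: 72 h exposure, 37 °C, 5% CO2, 30 min RT equilibration / Signal: ATP-based CellTiter-Glo luminescent read / Read-out basis: percent of median DMSO-control luminescence / Control set: 32 DMSO-only cell-control wells (high), 32 MePR drug-control wells (low) per plate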
# [5] = H69AR cell proliferation blockers – human, duplicate replicates, primary screen (AID 580); settings: H69AR lung tumor cells viability, ATP luminescence, 72 h; at 10 µM; stronger effect = lower value;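 further: 100% = mean luminescence of untreated wells and 0% = no signal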
# [6] = MRP1 drug-resistance reversers in H69AR cells – cell-based, doxorubicin co-treatment, pilot screen (AID 601;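 active means viability loss from added drug above about 55%, and viability with drug at most 40%, in both replicates, limit read from the data, passing the limit was not always enough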); settings: CellTiter-Glo, 72 h, at 10 µM; for differential viability (reversal): stronger effect = higher value
# [7] = yeast transport mutant growth inhibition pilot in 384-well plates, post-Golgi transport modulator project (AID 636; in the data active means inhibition above about 31%); settings: absorbance 615 nm, about 18 h, stronger effect = higher value
# [8] = growth suppression of yeast trafficking mutant, preliminary HTS, modulators of trafficking downstream of Golgi apparatus project, 1536-format plate, OD 615 nm (AID 637; in the data active means inhibition above about 30%); settings: yeast transport mutant growth, absorbance 615 nm, 18 h; stronger effect = higher value
# [9] = H69AR cells + 2 uM doxorubicin, measured here: viability with 2 uM doxorubicin, stronger effect = lower value
# [10] = H69AR cells, compound alone cytotoxicity
SMILES,viability [1],Her2 level [2],viability [3],viability [4],viability [5],differential viability (reversal) ([6]; H69AR cells + 2 uM doxorubicin),"viability [6, 9]","viability [6, 10]",inhibition [7],inhibition [8]
CCSc1nc2c(c(=O)n1CC)SC(C)C2 (stereo not given),102%,86.5% (inactive),102% (inactive),111% (inactive),94.1% (inactive),6.39% (inactive),87.7%,94.1%,-5.47% (inactive),6.07% (inactive)
CCc1ccccc1NC(=O)C(C#N)Cc1cccnc1 (stereo not given),90%,88.5% (inactive),90% (inactive),97.4% (inactive),94.6% (inactive),-1.77% (inactive),96.3%,94.6%,-2.57% (inactive),-0.49% (inactive)
Cc1c(CCC#N)c(N2CCN(C3CCCCC3)CC2)n2c(nc3ccccc32)c1C#N,88%,83.5% (inactive),88% (inactive),74.7% (inactive),32.5% (active),10.4% (inactive),22.1%,32.5%,-5.48% (inactive),-0.16% (inactive)
Cc1cccc2sc(NC(=O)CN(C)S(=O)(=O)c3cccs3)nc12,76.5%,125% (inactive),76.5% (inactive),48.8% (inactive),92% (inactive),-0.425% (inactive),92.5%,92%,0.39% (inactive),-6.33% (inactive)
COCCNC(=O)CCc1nc(-c2ccccc2)no1,87%,103% (inactive),87% (inactive),92.6% (inactive),103% (inactive),5.2% (inactive),98.1%,103%,-3.47% (inactive),2.7% (inactive)
CCOC(=O)N1CCN(S(=O)(=O)c2ccc(Br)s2)CC1,103%,112% (inactive),103% (inactive),100% (inactive),94.4% (inactive),7.92% (inactive),86.5%,94.4%,-3.03% (inactive),2.95% (inactive)
CCn1cc(C(=O)O)c(=O)c2cc(F)c(N3CCN(C(=O)Nc4ccccc4)CC3)cc21,108%,92% (inactive),108% (inactive),111% (inactive),79.5% (inactive),-1.55% (inactive),81.1%,79.5%,-3.87% (inactive),0% (inactive)
CCOC(=O)c1cc2sccc2n1Cc1ccccc1,100%,116% (inactive),100% (inactive),97.9% (inactive),96% (inactive),15.4% (inactive),80.7%,96%,-2.8% (inactive),1.8% (inactive)
CCc1ccc(NC(=O)C2CC(=O)N(C(C)C)C2)cc1 (stereo not given),111%,104% (inactive),111% (inactive),100% (inactive),90.8% (inactive),-3.8% (inactive),94.6%,90.8%,-4.13% (inactive),-2.46% (inactive)
Cc1ccc(S(=O)(=O)NCCN2CCOCC2)cc1C,88.5%,93% (inactive),88.5% (inactive),91.7% (inactive),86.1% (inactive),-5.21% (inactive),91.3%,86.1%,-0.52% (inactive),-1.11% (inactive)
CCCn1c(SCC(=O)N2CCN(c3ccccc3)CC2)nc2ccccc2c1=O,117%,90.5% (inactive),117% (inactive),70.7% (inactive),83.8% (inactive),0.045% (inactive),83.8%,83.8%,8.38% (inactive),32.7% (active)
COc1ccccc1Cn1nnc2c(=O)[nH]c(C3CCN(C(=O)c4ccccc4Cl)CC3)nc21,93%,95.5% (inactive),93% (inactive),102% (inactive),82.2% (inactive),54.1% (inactive),28.1%,82.2%,-3.64% (inactive),0.48% (inactive)
CCOc1ccc2[nH]c(=O)c(C(c3nnnn3CC3CCCO3)N3CCc4ccccc4C3)cc2c1 (stereo not given),97%,82.5% (inactive),97% (inactive),81.1% (inactive),85.8% (inactive),36.5% (inactive),49.2%,85.8%,-4.93% (inactive),2.62% (inactive)
Nc1nc(N)nc(-c2ccccc2)n1,97.5%,106% (inactive),97.5% (inactive),107% (inactive),99.8% (inactive),4.35% (inactive),95.4%,99.8%,-1.05% (inactive),-0.16% (inactive)
CCCNC(=O)Nc1ccccc1C(=O)Nc1ccc(OC)cc1,85%,81% (inactive),85% (inactive),85.7% (inactive),94.6% (inactive),-9.12% (inactive),104%,94.6%,-4.46% (inactive),-2.3% (inactive)
CC1Cc2ccccc2N1S(=O)(=O)c1cccc(C(=O)OCC(=O)NC2CCS(=O)(=O)C2)c1 (stereo not given),88%,82.5% (inactive),88% (inactive),89.1% (inactive),97.2% (inactive),12.3% (inactive),84.9%,97.2%,-6.4% (inactive),-3.61% (inactive)

SMILES,viability [1],Her2 level [2],viability [3],viability [4],viability [5],differential viability (reversal) ([6]; H69AR cells + 2 uM doxorubicin),"viability [6, 9]","viability [6, 10]",inhibition [7],inhibition [8]
CCOc1cc(C(=O)N2CCN=C2SC)cc(OCC)c1OCC,91.5%,83% (inactive),91.5% (inactive),87.4% (inactive),105% (inactive),10.1% (inactive),95.2%,105%,-4.73% (inactive),9.05% (inactive)
O=C(NCc1cccnc1)c1ccc2c(c1)OCO2,74%,102% (inactive),74% (inactive),105% (inactive),89.7% (inactive),-16.9% (inactive),107%,89.7%,-1.35% (inactive),-9.18% (inactive)
O=C(NC12CC3CC(CC(C3)C1)C2)C1CCCN1C(=O)NC1CCCCC1 (stereo not given),102%,113% (inactive),102% (inactive),108% (inactive),92.6% (inactive),16.5% (inactive),76.2%,92.6%,-6.62% (inactive),1.5% (inactive)
Cc1ccc(S(=O)(=O)N(C)Cc2cc3ccccc3[nH]c2=O)cc1,114%,86.5% (inactive),114% (inactive),111% (inactive),91.5% (inactive),3.6% (inactive),87.9%,91.5%,0.26% (inactive),-6.91% (inactive)
Cc1cccc2sc(NC(=O)Cn3cccc3)nc12,87%,93.5% (inactive),87% (inactive),107% (inactive),89.6% (inactive),-8.27% (inactive),97.8%,89.6%,-1.67% (inactive),-1.83% (inactive)
CCN(CC)CCCNS(=O)(=O)c1ccc(OC)cc1,114%,89% (inactive),114% (inactive),103% (inactive),90.3% (inactive),-8.58% (inactive),98.9%,90.3%,-5.32% (inactive),-2.3% (inactive)
Cc1nnc(SCC(=O)N2CCN(S(=O)(=O)c3ccccc3)CC2)[nH]c1=O,109%,98.5% (inactive),109% (inactive),109% (inactive),107% (inactive),15.5% (inactive),91.2%,107%,-6.67% (inactive),-2.9% (inactive)
CCCCc1noc2c1/C(=N\O)CC(c1ccccc1)C2 (stereo not given),86%,82.5% (inactive),86% (inactive),108% (inactive),90.5% (inactive),-0.815% (inactive),91.3%,90.5%,3.11% (inactive),-3.77% (inactive)
COc1ccccc1N1CCN(Cc2nnnn2CCc2ccccc2)CC1,88%,112% (inactive),88% (inactive),91.5% (inactive),93.2% (inactive),3.56% (inactive),89.7%,93.2%,1.51% (inactive),25.6% (inactive)
CC(C)OC(=O)CSc1nnc(Cc2ccccc2)n1Cc1ccco1,92.5%,91.5% (inactive),92.5% (inactive),84.7% (inactive),92.4% (inactive),6.06% (inactive),86.3%,92.4%,-4.27% (inactive),14.1% (inactive)
CN(C)C(=O)CN(c1ccc(F)c(Cl)c1)S(C)(=O)=O,101%,111% (inactive),101% (inactive),92.7% (inactive),90.8% (inactive),-10.3% (inactive),101%,90.8%,-2.11% (inactive),-7.05% (inactive)
CCc1ccc(NC(=O)CSc2nnc(Cc3cccn3C)n2-c2ccc(OC)cc2)cc1,86%,75% (inactive),86% (inactive),61.1% (inactive),95.6% (inactive),-4.31% (inactive),99.9%,95.6%,1.03% (inactive),4.5% (inactive)
O=C1c2ccccc2C(=O)N1C/C=C/c1ccccc1,81%,75% (inactive),81% (inactive),78.2% (inactive),96.7% (inactive),7.29% (inactive),89.5%,96.7%,-3.47% (inactive),-1.29% (inactive)
Cc1cc(C)cc(NC(=O)CCNS(=O)(=O)c2ccc3c(c2)oc(=O)n3C)c1,118%,112% (inactive),118% (inactive),95.8% (inactive),94.9% (inactive),-2.07% (inactive),97%,94.9%,-6.16% (inactive),1.75% (inactive)
COc1ccc(OC)c(S(=O)(=O)Nc2ccccc2C(=O)O)c1,109%,100% (inactive),109% (inactive),98.3% (inactive),99% (inactive),11.8% (inactive),87.2%,99%,-4.4% (inactive),0.16% (inactive)
CC1C(O)=C(c2nc3ccccc3[nH]2)C(=N)N1c1ccccc1 (stereo not given),110%,83% (inactive),110% (inactive),50.5% (inactive),16% (active),-39% (inactive),55%,16%,-6.71% (inactive),-10.6% (inactive)
